Test results taken from publication PMC4130904 (The Prostate, 2014).
Where “and” joins values, the source holds several entries; their conditions need not be identical. Identical values can stand only once. Non-standard residues stand in square brackets, D forms with d. Residues, ends and D or L forms follow the SMILES beside them. No end group written: not given here. *: point of attachment. X1 = C/C=C(/C)C(=O)O[C@H]1C(C)=C2[C@H]([C@@H]1OC(=O)CCCCCCC)[C@@](C)(OC(C)=O)C[C@H](OC(=O)CCCCCCCCCCCN*)[C@@]1(O)[C@H]2OC(=O)[C@@]1(C)O; A12ADT = thapsigargin analog A12ADT

Legend:
[1] = Plasma pharmacokinetics of prodrugs and active drug after IV dosing; format: in vivo, mouse
In short: (§1)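 Mice were dosed IV and bled by cardiac puncture under anesthesia to give heparinized plasma; naive-mouse plasma served as control, and tissues and tumors were harvested. Samples were deproteinated in acetonitrile with 0.1% FA, with L12ADT at 1 µM as internal standard. Calibration standards ran 100pM–100 µM. Samples were analysed by reversed-phase LCMS (positive-mode MRM). Terminal t1/2 came from the terminal slope of log-linear concentration–time plots.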

[2] = Tumor pharmacokinetics of prodrug activation in MCF-7 xenografts; format: in vivo, mouse
In short: as §1

[3] = Hydrolysis of prodrugs in mouse plasma ex vivo; format: in vitro ADME; settings: 100 µM prodrug, 37°C, 24 hrs
In short: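 Plasma was taken by intra-cardiac puncture from fully anesthetized mice. Prodrugs were added at 100 µM final and incubated at 37°C for 24 hrs with shaking. Active drug (A-, S-, E-12ADT) was measured by LCMS at 0 and 24hrs.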

[4] = cited from earlier work
[5] = Body weight loss in treated LNCaP xenograft-bearing mice; format: in vivo, mouse
[6] = tested on: LNCaP human prostate cancer xenografts; assay: LNCaP xenograft efficacy study, comparison to docetaxel; format: in vivo, mouse; settings: prodrug 10 nmoles IV days 0, 1, 2; docetaxel 12 mg/kg/dose IV days 0, 3, 6
In short: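 Six-week-old male nude mice (n = 10/group) received subcutaneous rear-flank injections of LNCaP cells at 2.0 × 10⁶ per 100 µL of 60% Matrigel in HBSS. Prodrug was given IV at 6.8 mg/kg/dose (10 nmoles) on days 0, 1, 2. Docetaxel was given IV at 12 mg/kg/dose […] on days 0, 3, 6 for one cycle. Tumor volume (0.5236 × L × W × H) was measured weekly by calipers, and body weight was tracked.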

[7] = target: T1, FAP (Homo sapiens, UniProt Q12884); assay: FAP-mediated hydrolysis of prodrugs ex vivo; format: biochemical
T1 sequence (Q12884 26-760 limits assumed): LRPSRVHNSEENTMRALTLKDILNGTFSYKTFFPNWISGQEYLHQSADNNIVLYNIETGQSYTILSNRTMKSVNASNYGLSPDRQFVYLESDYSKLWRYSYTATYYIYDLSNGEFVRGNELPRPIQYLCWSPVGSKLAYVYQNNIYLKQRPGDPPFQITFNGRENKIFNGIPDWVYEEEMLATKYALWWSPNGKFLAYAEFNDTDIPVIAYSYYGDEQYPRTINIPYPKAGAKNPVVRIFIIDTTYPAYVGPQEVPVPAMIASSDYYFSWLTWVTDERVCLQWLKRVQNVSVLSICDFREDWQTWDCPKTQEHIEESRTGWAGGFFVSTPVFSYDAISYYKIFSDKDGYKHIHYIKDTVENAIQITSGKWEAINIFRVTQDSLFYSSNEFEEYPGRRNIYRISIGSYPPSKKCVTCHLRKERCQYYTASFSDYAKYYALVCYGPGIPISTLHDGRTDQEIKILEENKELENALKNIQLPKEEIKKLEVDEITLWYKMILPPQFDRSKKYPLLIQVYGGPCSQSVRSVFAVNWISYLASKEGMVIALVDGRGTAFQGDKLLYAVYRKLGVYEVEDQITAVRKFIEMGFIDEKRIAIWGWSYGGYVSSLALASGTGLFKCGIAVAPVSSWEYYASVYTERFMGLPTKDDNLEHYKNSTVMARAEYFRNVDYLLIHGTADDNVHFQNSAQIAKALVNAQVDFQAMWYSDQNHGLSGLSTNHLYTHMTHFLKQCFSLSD
In short: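 Recombinant FAP was expressed in Schneider's S2 cells and purified from the culture supernatant. Prodrugs at […] were held in FAP buffer (100mM NaCl, 100mM Tris, pH 7.8) with 10% DMSO, with or without 200nM FAP, at 37°C for 24hrs with shaking. Active drug (A-, S-, E-12ADT) was measured by LCMS at 0, 4 and 24hrs.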

C/C=C(/C)C(=O)O[C@H]1C(C)=C2[C@H]([C@@H]1OC(=O)CCCCCCC)[C@@](C)(OC(C)=O)C[C@H](OC(=O)CCCCCCCCCCCNC(=O)[C@H](CO)NC(=O)[C@H]1CCCN1C(=O)CNC(=O)[C@@H](NC(=O)[C@H](CCC(=O)O)NC(=O)CNC(=O)[C@H](CCCNC(=N)N)NC(=O)[C@@H](N)CCC(=O)O)[C@@H](C)O)[C@@]1(O)[C@H]2OC(=O)[C@@]1(C)O [ERGETGp-S12ADT] (H-ERGETG[dP]S-X1; N-terminus assumed)
12ADT levels in mouse plasma as part of total administered dose ([1]; in vivo after IV dosing): < 0.01% | Cmax ([1]; mouse, plasma, iv): 35 to 40 µM | Tmax ([1]; mouse, plasma, iv): ≤ 1 h | half-life ([1]; mouse, plasma, iv, half-life (t1/2) in mouse plasma, full-length prodrug, single IV dose): 4 to 5 h | clearance from circulation ([1]; single IV dose): almost entirely cleared from circulation by 24 hrs | active species detectable in tumors [2]: only 12ADT is detectable | total active drug concentration in tumor, fold lower than from ERGETGP-S12ADT [2]: ~ 7 fold | active drug generation in mouse plasma ex vivo [3]: no active drug generated

C/C=C(/C)C(=O)O[C@H]1C(C)=C2[C@H]([C@@H]1OC(=O)CCCCCCC)[C@@](C)(OC(C)=O)C[C@H](OC(=O)CCC)[C@@]1(O)[C@H]2OC(=O)[C@@]1(C)O [TG, Thapsigargin]
therapeutic benefit at the maximally-tolerated dose (MTD) [4]: no therapeutic benefit

CC(=O)O[C@@]12CO[C@@H]1C[C@H](O)[C@@]1(C)C(=O)[C@H](O)C3=C(C)[C@@H](OC(=O)[C@H](O)[C@@H](NC(=O)OC(C)(C)C)c4ccccc4)C[C@@](O)([C@@H](OC(=O)c4ccccc4)[C@H]21)C3(C)C [docetaxel]
recovery of body weight ([5]; over the course of the experiment): did not recover | total body weight lost following therapy ([5]; prodrug IV days 0, 1, 2, docetaxel IV days 0, 3, 6): ~ 30% and 30% | anti-tumor effect against LNCaP xenografts [6]: comparable anti-tumor effect

ASGPAGP-A12ADT: FAP-activated prodrug: peptide ASGPAGP coupled to thapsigargin analog A12ADT
active drug (S- or A12ADT) released in the presence of FAP ([7]; 200nM FAP, FAP buffer pH 7.8, 37°C, up to 24hrs, LCMS): 2 µM | stability in the absence of FAP ([7]; FAP buffer without FAP, data not shown): completely stable
